Where two headings read alike, the source gives them in different places. Bridge positions count the residues as written; N and C are the ends. Ends that are not written are not given here.
Legend:
[1] = test system: toad urinary bladder; conditions: cited from earlier work; for pD2 of reference agonist: Table II, ± SEM
[2] = test system: toad urinary bladder; assay: Hydroosmotic response of the toad urinary bladder; format: cell-based, Bufo marinus; conditions: serosal bath, concentrations as high as 2.86 X 10^-6 M
How it was run: (§1)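 Bufo marinus, 150-250 g, both sexes, kept on moist peat moss and pithed. Bentley sac hemibladders filled with dilute Ringer were preincubated 2 h in stirred full-strength Ringer, then moved to the challenge bath. Water loss was read as sac weight loss at 30 min intervals; sacs were emptied, refilled with fresh dilute Ringer and placed in a fresh bath after each weighing.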

[3] = test system: toad urinary bladder; assay: Noncompetitive antagonism of the hydroosmotic response; format: cell-based, Bufo marinus
How it was run: as §1

[4] = test system: toad urinary bladder; conditions: note added in proof; ref Chiu, P.J.S. and W.H. Sawyer. 1970; cited from earlier work
[5] = calculated on the basis of earlier data, ref Eggena et al. (18)

oxytocin
pD2 of reference agonist [1, 5]: 8.63 | Maximal hydroosmotic response [1]: 100%

CCCCC[C@H](O)/C=C/[C@H]1[C@H](O)CC(=O)[C@@H]1CCCCCCC(=O)O [PGE1, prostaglandin E1]
Hydroosmotic activity per se (bladder permeability to water) [2]: did not increase the bladder permeability to water | Effect on response to oxytocin-theophylline combination ([3]; 2.9 X 10^-7 M PGE1, 1 X 10^-9 M oxytocin + 4 X 10^-3 M theophylline, eight experiments): reduced by PGE1 to almost basal levels | Effect on response to cyclic AMP-theophylline combination ([3]; 2.9 X 10^-7 M PGE1, 2.5 X 10^-3 M cyclic AMP + 4 X 10^-3 M theophylline, eight experiments): only minimally | Maximal response to dibutyryl cyclic AMP in the presence of PGE1 ([3]; 2.9 X 10^-7 M PGE1, fraction of maximal response (0.80 without PGE1), ± SEM): 0.72 | Maximal response to theophylline in the presence of PGE1 ([3]; fraction of maximal response (0.78 without PGE1), ± SEM): 0.10 | Diminution in the maximal response to oxytocin in the presence of PGE1, average ([3]; fraction of maximal response, ± 0.10, considerable variation): 0.77

[8-arginine]-vasopressin (CYFQNCPRG-NH2; disulfide 1-6; UniProt P01185 20-28, looked up)
pD2 of reference agonist [1, 5]: 9.40

[4-leucine]-oxytocin (CYILNCPLG; ends and bridges not checked; cysteine pairing not given here; UniProt P01178 20-28, looked up, variant Q4L)
Inhibition of the hydroosmotic action of [8-arginine]-vasopressin and [8-arginine]-vasotocin [4]: competitively in- hibits

[5-ornithine]-oxytocin
pD2 of reference agonist ([1]; ref Havran et al. (22)): 4.92

— PMC2225856 (The Journal of General Physiology, 1970)
